In assay [1] the target is T1, Cytochrome P450 11B2, mitochondrial (Homo sapiens, UniProt P19099).
T1 sequence (P19099 whole entry): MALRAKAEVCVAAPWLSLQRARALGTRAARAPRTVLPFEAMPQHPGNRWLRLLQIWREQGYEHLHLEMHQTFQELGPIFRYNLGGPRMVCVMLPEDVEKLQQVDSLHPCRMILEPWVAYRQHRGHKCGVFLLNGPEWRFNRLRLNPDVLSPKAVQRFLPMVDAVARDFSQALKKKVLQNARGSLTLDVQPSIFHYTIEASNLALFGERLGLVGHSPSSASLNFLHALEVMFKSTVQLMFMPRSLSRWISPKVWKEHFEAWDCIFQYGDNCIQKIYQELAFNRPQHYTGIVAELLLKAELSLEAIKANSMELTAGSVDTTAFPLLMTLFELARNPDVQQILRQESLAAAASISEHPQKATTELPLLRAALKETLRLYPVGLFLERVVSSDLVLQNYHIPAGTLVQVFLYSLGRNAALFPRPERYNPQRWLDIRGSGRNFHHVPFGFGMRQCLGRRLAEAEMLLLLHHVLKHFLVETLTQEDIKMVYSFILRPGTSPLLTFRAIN
Briefly: Inhibition of human CYP11B2 expressed in hamster fibroblast. The method in brief: (§1)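 V79 MZh hamster fibroblasts expressing human CYP11B1 or CYP11B2 incubated with [14C]11-deoxycorticosterone substrate at 100 nM and inhibitor at varied concentrations. Product formation monitored by HPTLC with phosphoimager. IC50 from mean of at least three tests; SD within 5%.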

Assay [2] concerns the target T2, Aromatase (Homo sapiens, UniProt P11511).
T2 sequence (P11511 whole entry): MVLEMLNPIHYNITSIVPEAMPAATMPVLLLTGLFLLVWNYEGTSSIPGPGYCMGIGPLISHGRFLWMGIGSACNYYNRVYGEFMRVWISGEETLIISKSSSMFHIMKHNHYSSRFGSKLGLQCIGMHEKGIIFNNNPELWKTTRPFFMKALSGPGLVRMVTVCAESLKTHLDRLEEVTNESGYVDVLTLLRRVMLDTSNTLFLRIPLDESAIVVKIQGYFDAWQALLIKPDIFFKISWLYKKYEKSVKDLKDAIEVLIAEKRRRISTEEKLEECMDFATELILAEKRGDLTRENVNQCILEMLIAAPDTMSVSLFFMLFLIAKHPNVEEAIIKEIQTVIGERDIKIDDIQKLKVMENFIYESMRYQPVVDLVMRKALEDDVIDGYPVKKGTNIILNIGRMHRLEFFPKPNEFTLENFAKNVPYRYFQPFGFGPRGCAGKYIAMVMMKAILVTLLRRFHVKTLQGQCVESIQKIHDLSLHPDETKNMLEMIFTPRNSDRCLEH
Briefly: Inhibition of human placental CYP19. The procedure, abridged:
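Human placental microsomes with [1β-3H]androstenedione substrate at 500 nM, run in vitro. IC50 values are means of at least three tests; SD within 5%.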

Assay [3] addresses T3, Cytochrome P450 11B1, mitochondrial (Homo sapiens, UniProt P15538).
T3 sequence (P15538 whole entry): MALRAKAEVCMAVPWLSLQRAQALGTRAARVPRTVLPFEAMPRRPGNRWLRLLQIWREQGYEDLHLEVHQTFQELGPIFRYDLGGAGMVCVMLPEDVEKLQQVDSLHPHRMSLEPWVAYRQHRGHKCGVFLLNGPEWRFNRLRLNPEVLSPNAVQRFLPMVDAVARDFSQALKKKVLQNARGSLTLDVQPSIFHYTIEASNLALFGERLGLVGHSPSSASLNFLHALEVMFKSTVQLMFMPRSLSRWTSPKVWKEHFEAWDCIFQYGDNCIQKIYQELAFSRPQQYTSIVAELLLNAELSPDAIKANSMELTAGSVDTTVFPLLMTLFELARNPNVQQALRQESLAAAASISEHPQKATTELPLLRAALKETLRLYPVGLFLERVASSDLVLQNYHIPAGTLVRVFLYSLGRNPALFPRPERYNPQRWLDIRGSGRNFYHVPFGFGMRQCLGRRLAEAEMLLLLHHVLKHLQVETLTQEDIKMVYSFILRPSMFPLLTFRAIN
Nature of the assay: Inhibition of human CYP11B1 expressed in hamster fibroblast. The procedure, abridged: as §1

The target of assay [4] is T4, Steroid 17-alpha-hydroxylase/17,20 lyase (Homo sapiens, UniProt P05093).
T4 sequence (P05093 whole entry): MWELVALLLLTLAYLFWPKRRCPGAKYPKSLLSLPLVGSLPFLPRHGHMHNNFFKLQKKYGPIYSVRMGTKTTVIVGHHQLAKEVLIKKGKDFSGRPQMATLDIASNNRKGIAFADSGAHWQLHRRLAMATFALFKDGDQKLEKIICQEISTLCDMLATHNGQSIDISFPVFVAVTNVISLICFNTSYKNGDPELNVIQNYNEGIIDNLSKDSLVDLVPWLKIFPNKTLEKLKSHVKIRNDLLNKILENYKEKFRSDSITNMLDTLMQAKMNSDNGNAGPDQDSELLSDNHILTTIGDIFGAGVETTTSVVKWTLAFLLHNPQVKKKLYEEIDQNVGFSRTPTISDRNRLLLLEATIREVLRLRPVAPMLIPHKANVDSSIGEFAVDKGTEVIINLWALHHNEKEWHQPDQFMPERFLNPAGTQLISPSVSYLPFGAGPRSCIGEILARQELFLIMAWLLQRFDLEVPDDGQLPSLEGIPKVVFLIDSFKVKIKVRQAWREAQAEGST
Briefly: Inhibition of human CYP17 expressed in Escherichia coli. The procedure, abridged: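 Enzyme source: 50 000 sediment of homogenized E. coli co-expressing human CYP17 and NADPH-P450 reductase. Substrate and product separated by HPLC with UV detection.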

For assay [5], the target named is Cytochrome P450 3A4 (Homo sapiens, UniProt P08684). Nature of the assay: Inhibition of recombinant CYP3A4 expressed in baculovirus-infected insect microsome. It counts as ADME.
Sequence of Cytochrome P450 3A4 (P08684 whole entry): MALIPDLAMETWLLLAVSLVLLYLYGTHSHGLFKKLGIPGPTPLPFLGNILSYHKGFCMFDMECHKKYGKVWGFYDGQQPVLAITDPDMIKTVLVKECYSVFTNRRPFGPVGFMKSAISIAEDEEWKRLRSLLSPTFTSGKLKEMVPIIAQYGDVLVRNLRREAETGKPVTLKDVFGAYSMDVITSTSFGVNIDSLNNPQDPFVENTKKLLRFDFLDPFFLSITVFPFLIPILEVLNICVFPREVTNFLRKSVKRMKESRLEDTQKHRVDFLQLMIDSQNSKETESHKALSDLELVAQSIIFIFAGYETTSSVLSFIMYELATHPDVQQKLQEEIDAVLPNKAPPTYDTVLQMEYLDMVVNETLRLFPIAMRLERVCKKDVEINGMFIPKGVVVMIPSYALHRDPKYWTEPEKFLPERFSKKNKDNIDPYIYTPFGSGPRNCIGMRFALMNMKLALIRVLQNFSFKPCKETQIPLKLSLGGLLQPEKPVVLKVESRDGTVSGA

Our source for the IC50 values is ChEMBL document CHEMBL1212925, “Replacement of imidazolyl by pyridyl in biphenylmethylenes results in selective CYP17 and dual CYP17/CYP11B1 inhibitors for the treatment of prostate cancer” (J Med Chem, 2010).

Broadly, the IC50 is the concentration that inhibits the measured activity by half. Take `Oc1ccc(-c2ccc(Cc3ccncc3)cc2)cc1F`: the IC50 in assay [1] worked out at 210 nM; in assay [2], 2690 nM; in assay [3] it was 850 nM.

Regarding `Nc1ccc(-c2ccc(Cc3ccncc3)cc2)cc1N`, the IC50 is 367 nM in assay [1], more than 25000 nM in assay [2] and 902 nM in assay [3].

In the case of `Fc1ccc(-c2ccc(Cc3ccncc3)cc2)cc1F`, the IC50 in assay [1] amounted to 273 nM; in assay [3], 4740 nM; in assay [4], 598 nM.

In turn, `COc1ccc(-c2ccc(Cc3ccncc3)cc2)cc1F` returned an IC50 in assay [4] of 3340 nM.

In the case of `CC(C)(C)OC(=O)Nc1ccc(-c2ccc(Cc3ccncc3)cc2)cc1`, it took 1370 nM to reach half-maximal inhibition in assay [4] (IC50).

As to `CC(C)(C)OC(=O)Nc1ccc(-c2ccc(Cc3ccncc3)cc2)cc1F`, the concentration for half-maximal inhibition (IC50) in assay [4] was more than 10000 nM.

Turning to `CC(C)(C)OC(=O)Nc1ccc(-c2ccc(Cc3ccncc3)cc2)cc1NC(=O)OC(C)(C)C`, the IC50 in assay [4] is more than 10000 nM.

`COc1ccc(-c2ccc(Cc3ccncc3)cc2)cc1NC(=O)OC(C)(C)C` had an IC50 in assay [4] of more than 10000 nM.

For the molecule `c1cc(Cc2ccc(-c3ccsc3)cc2)ccn1`, the IC50 in assay [1] came out at 331 nM; in assay [3], 415 nM; in assay [4] it was 647 nM.

As to `c1csc(-c2ccc(Cc3ccncc3)cc2)c1`, the half-maximal inhibitory concentration (IC50) turned out to be 796 nM in assay [1], 422 nM in assay [3] and 647 nM in assay [4].

For `c1cc(Cc2ccc(-c3ccc4[nH]ccc4c3)cc2)ccn1`, the results for the IC50 in assay [1], in assay [3] and in assay [4] were 231 nM, 469 nM and 760 nM, respectively.

In assay [4], `COc1ccc2cc(-c3ccc(Cc4ccncc4)cc3)ccc2c1` displayed an IC50 of 2000 nM.

Take `Oc1ccc2cc(-c3ccc(Cc4ccncc4)cc3)ccc2c1`: the IC50 in assay [1] was found to be 1130 nM; in assay [5], 1140 nM; in assay [3] it was 627 nM; in assay [4], 438 nM.

With `CCC(c1ccc(-c2ccc(OC)cc2)cc1)c1cccnc1` (centres undefined), the IC50 in assay [4] was more than 5000 nM.

Take `CCC(c1ccncc1)c1ccc(-c2ccc(OC)cc2)cc1` (centres undefined): the IC50 in assay [4] amounted to 1610 nM.

Take `Oc1ccc(-c2ccc(C(O)n3ccnc3)cc2)cc1` (centres undefined): in assay [4], the IC50 was more than 5000 nM.

Molecule `Oc1ccc(-c2ccc(Cc3cccnc3)cc2)cc1` yielded an IC50 in assay [4] of 4040 nM.

`Oc1ccc(-c2ccc(Cc3ccncc3)cc2)cc1`: the concentration for half-maximal inhibition (IC50) in assay [1] was 341 nM; in assay [5], 3210 nM; in assay [2], 3070 nM; in assay [3], 251 nM; in assay [4], 248 nM.

On to `Nc1ccc(-c2ccc(Cc3ccncc3)cc2)cc1`, for which the IC50 in assay [1] was 406 nM; in assay [5], 2450 nM; in assay [2] it was 24500 nM; in assay [3], 522 nM; in assay [4], 408 nM.

In assay [4], `CC(=O)Nc1ccc(-c2ccc(Cc3ccncc3)cc2)cc1` displayed an IC50 of more than 5000 nM.

For `CC(=O)Nc1cccc(-c2ccc(Cc3ccncc3)cc2)c1`, the half-maximal inhibitory concentration (IC50) stood at 567 nM in assay [1], 307 nM in assay [3] and 876 nM in assay [4].

Regarding `NC(=O)c1ccc(-c2ccc(Cc3ccncc3)cc2)cc1`, in assay [4], 1790 nM corresponded to half-maximal inhibition (IC50).

`CCC(c1ccc(-c2ccc(OC)cc2)cc1)n1ccnc1` (centres undefined): the IC50 in assay [4] is more than 5000 nM.

Regarding `CC(C)(C(=O)c1cccnc1)c1cccnc1` [METYRAPONE], in assay [4], the IC50 was more than 10000 nM.
